Compound activity (PubChem BioAssay)
The list is not random: actives were taken first. Their share in the collection is about 2%.
E-selectin induc – E-selectin induction on HUVECs | AID 686992 | HUVEC E-selectin immunofluorescence imaging; normalized: neutral wells 0, TNF-alpha wells 100 | P16581 | 260,000 tested, 0.37% active | activation, % at 7.58 µM;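 active means mean E-selectin-positive cell signal at least 10% of the positive control, reached in at least 60% of replicates, without over 20% cell loss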
Target sequence (P16581 whole entry, looked up): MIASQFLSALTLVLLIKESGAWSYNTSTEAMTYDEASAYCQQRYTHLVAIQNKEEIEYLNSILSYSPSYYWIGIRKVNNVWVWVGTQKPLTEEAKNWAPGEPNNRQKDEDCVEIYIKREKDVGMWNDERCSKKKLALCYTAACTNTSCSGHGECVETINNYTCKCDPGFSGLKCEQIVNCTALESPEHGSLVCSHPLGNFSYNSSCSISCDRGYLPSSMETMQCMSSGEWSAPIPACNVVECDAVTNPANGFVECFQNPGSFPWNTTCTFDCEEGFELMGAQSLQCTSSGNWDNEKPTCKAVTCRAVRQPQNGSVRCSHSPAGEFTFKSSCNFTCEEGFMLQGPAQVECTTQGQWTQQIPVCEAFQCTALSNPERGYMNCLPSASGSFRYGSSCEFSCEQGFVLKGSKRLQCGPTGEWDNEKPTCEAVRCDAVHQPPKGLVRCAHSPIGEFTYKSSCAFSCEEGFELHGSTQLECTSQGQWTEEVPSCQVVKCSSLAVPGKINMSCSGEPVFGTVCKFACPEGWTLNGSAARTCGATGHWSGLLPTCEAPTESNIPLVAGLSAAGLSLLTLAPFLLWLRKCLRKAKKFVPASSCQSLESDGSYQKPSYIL
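Assay system: HUVEC primary endothelial cells. Input: 3,000 HUVEC seeded per well. Doses: one compound dose added by pin transfer. Read-out basis: % PE-positive cells. Benchmarks: TNF-alpha high, DMSO low. Detection: immunofluorescence imaging. Buffer or medium: EGM-2, gelatin.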
RAD52 inh – inhibitors of human RAD52 DNA annealing; P43351; recombinant RAD52 DNA annealing, FRET fluorescence; inhibition, % at 18.7 µM; 360,000 tested, 0.46% active;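 active means every replicate showing at least 50% inhibition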
PglD inh – PglD (C. jejuni) enzyme inhibition; purified PglD enzyme, DTNB colorimetric CoA detection; inhibition, % at 12.5 µM; 360,000 tested, 0.098% active; AID 602405; in the data active means inhibition above about 16%, passing the limit was not always enough
Xi reactivation – reactivates the inactive X chromosome in mouse fibroblasts. XiGFP mouse fibroblasts, % GFP-positive cells imaging, 3 d; cells co-treated with 5-aza-dC sensitizer; scaled so ellipticine positive control = 100%. activation, % at 7.58 µM. 360,000 tested, 0.055% active. AID 743238;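 active means mean normalized replicate activation at least 10% and every replicate at or above 10%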
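System: SV40-immortalized XiGFP fibroblast cells, line 68-5-11 / Incubation: 3-day compound exposure, then 15 min fixation at room temperature / Compound: single concentration per compound, delivered by pin transfer / Buffer or medium: DMEM plus 5-aza-dC sensitizer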
rRNA inh HTS – inhibitors of bacterial rRNA selective over humanized ribosomes; E. coli WT GFP vs humanized-ribosome RFP mutants, fluorescence, 24 h; active compounds read low; DMSO median 0, no signal -100; GFP signal change (wild-type ribosome), % (no concentration beside the values); 350,000 tested, 1.6% active;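 active means significant combined selectivity score with lowered wild-type GFP, culture density cut under 30%, mutant RFP and density less affected; inactive means any of these conditions unmet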
RAD54 branch – RAD54 (human) branch migration inhibition; Q92698; RAD54 Holliday junction branch migration, FAM/BHQ fluorescence; inhibition, % at 10.4 µM; 360,000 tested, 0.14% active; AID 602329;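 active means mean normalized replicate activity at least 40 and at least half of replicates scoring 40 or more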;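 further: inhibitors cause a drop in the FAM fluorescence signal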
Large screens that a line does not name were inactive; ! = a repeat was not active.

CCOC(=O)c1c(C)c(C(=O)Nc2ccc(N(C)C)cc2)c(C)n1CC	rRNA inh HTS -16 (no result: E-selectin induc, Xi reactivation)
O=C1/C(=C/c2cccs2)SC(=S)N1c1ccccc1	none (no result: E-selectin induc, RAD52 inh, Xi reactivation, rRNA inh HTS)
Cc1ccc(S(=O)(=O)Oc2cccc(/C=N/Nc3ccc(C(=O)O)cc3)c2)cc1	rRNA inh HTS -28 (no result: E-selectin induc)
COc1ccccc1C(=O)N1C[C@H]2[C@@H](c3ccccc31)[C@@H](CO)N2CC1CCCC1	none
COc1ccc(C#Cc2ccc([C@H]3[C@@H](CO)N4CCCCN(C)C[C@H]34)cc2)cc1	RAD52 inh 80
O=S1(=O)CCSC[C@@H](CN2CCN(c3ccccc3)CC2)N1	none (no result: PglD inh, RAD54 branch)
C/C(N)=C(/C#N)C(=O)COC(=O)c1cc2c(s1)CCC(C)C2 (stereo unspecified)	rRNA inh HTS -29 (no result: E-selectin induc, PglD inh, RAD54 branch)
CCC(=O)N1[C@@H](C#N)[C@H](c2ccccc2-c2ccccc2)[C@@H]1CO	RAD52 inh 71 (no result: PglD inh, RAD54 branch)
C#CCOCCOCCOCCNc1nc(N2CCN(C(=O)[C@H](CCCCN)n3cc(CN)nn3)CC2)nc(N2CCN(C(=O)[C@H](CCC(=O)O)n3cc([C@@H](N)[C@H](C)CC)nn3)CC2)n1	none
COc1ccc(NC(=S)N2CCN(C/C=C/c3ccccc3)CC2)cc1	none (no result: E-selectin induc, PglD inh, RAD54 branch)
N#C/C(=N/O)c1nc(-c2ccc(F)cc2)cs1	rRNA inh HTS -40.7 (no result: PglD inh, RAD54 branch)
CCN(CC)CCN(C(=O)c1ccc(S(=O)(=O)N(C)C2CCCCC2)cc1)c1nc2c(C)cccc2s1	none
CC(C)C[C@@H]1COc2cccc(N3CCN(Cc4ccccc4F)CC3)c2S(=O)(=O)N1	rRNA inh HTS -35.4 (no result: PglD inh, RAD54 branch)
Cc1ccc(S(=O)(=O)N(C)C[C@H]2Oc3ccc(NC(=O)c4ccncc4)cc3C(=O)N([C@H](C)CO)C[C@@H]2C)cc1	none
Cc1cc(-c2cc(NC(=O)Cc3c[nH]c4ccccc34)ccc2N(C)c2cccnc2)ccc1F	none (no result: PglD inh, RAD54 branch)
CN(C1CCCCC1)S(=O)(=O)c1ccccc1	none (no result: E-selectin induc, RAD52 inh, Xi reactivation, rRNA inh HTS)
COc1ccccc1-c1nn(-c2ccccc2)cc1C(=O)N1CCc2ccccc2C1	none
O=C(Nc1cccnc1)c1ccccc1NS(=O)(=O)c1ccc(F)cc1	rRNA inh HTS -32
N#Cc1cc2c(nc1SCC(O)CS(=O)(=O)Cc1ccccc1)CCCC2 (stereo unspecified)	rRNA inh HTS -35.3 (no result: E-selectin induc, Xi reactivation)
C[n+]1c2n(c3ccccc31)N=C(c1ccc(-c3ccccc3)cc1)CS2	RAD52 inh 71 (no result: E-selectin induc, PglD inh, RAD54 branch)
COc1ccccc1/C=C1\SC(=S)N(C(C(=O)O)c2ccccc2)C1=O (stereo unspecified)	rRNA inh HTS -37 (no result: E-selectin induc, PglD inh, RAD54 branch)
Cc1ccc(NC(=O)CN(C)CC(=O)Nc2ccc(F)c(Cl)c2)cc1	none (no result: E-selectin induc)
CCN1C(=O)[C@H]2[C@@H](c3ccc(C)cc3)N[C@]3(CCCN(Cc4ccc(Cl)cc4)C3=O)[C@H]2C1=O	rRNA inh HTS -20 (no result: PglD inh, RAD54 branch)
CC(C)NC(=O)N(C)C[C@H]1OCc2cn(nn2)CCCC(=O)N([C@@H](C)CO)C[C@@H]1C	none
CN(C)C(=O)c1cccc(-c2ccc([C@H]3[C@@H](CO)N4CCCCN(C(=O)C5CCCC5)C[C@H]34)cc2)c1	none (no result: E-selectin induc, Xi reactivation, rRNA inh HTS)
COc1ccc(CN(C)C[C@H]2Oc3ccc(NC(=O)NC(C)C)cc3C(=O)N([C@@H](C)CO)C[C@@H]2C)cc1	none
Cc1ccccc1-c1ccc([C@H]2[C@H](CO)N3CCCCN(S(=O)(=O)Cc4ccccc4)C[C@@H]23)cc1	RAD52 inh 55
O=C(CN1C(=O)NC(Cc2ccccc2)C1=O)Nc1ccc(F)c(Cl)c1 (stereo unspecified)	rRNA inh HTS -28
Cc1ccc(NS(=O)(=O)c2ccc3c(c2)NC(=O)CCS3)c(Cl)c1	none (no result: E-selectin induc)
C[C@H](CO)N1C[C@H](C)[C@@H](CN(C)Cc2ccc3c(c2)OCO3)Oc2ccc(NS(=O)(=O)c3cccs3)cc2C1=O	none
Cc1cccc(C)c1NC(=O)C1C(c2ccc3c(c2)OCO3)=Nc2ccccc2N1C(=O)c1ccccn1 (stereo unspecified)	E-selectin induc 119 (no result: PglD inh, RAD54 branch)
CN1\C(=C/C=C/C=C/C=[N+](C)C)C(C)(C)c2ccccc21	E-selectin induc 188 (no result: PglD inh, RAD54 branch)
CCc1ccccc1OCC(=O)NNCC(=O)Nc1cccc(C#N)c1	rRNA inh HTS -20 (no result: E-selectin induc)
O=C1/C(=C/c2cccs2)SC(=S)N1c1cccc(O)c1	E-selectin induc 52 (no result: PglD inh, RAD54 branch)
CC(=O)N1[C@H](CNC(=O)CN(C)C)[C@@H](c2ccc(C3=CCCC3)cc2)[C@@H]1CO	none (no result: RAD52 inh)
C[C@@H]1CCCCO[C@H](CN(C)C(=O)NC2CCCCC2)[C@H](C)CN([C@@H](C)CO)C(=O)c2cc(NC(=O)Nc3ccccc3)ccc2O1	none
Cc1cc(C)c2nc(NNC(=O)c3cc(=O)c4ccccc4o3)sc2c1	rRNA inh HTS -26.6
O=C(NCCN1CCN(Cc2ccccc2)CC1)Nc1cc(Cl)cc(Cl)c1	rRNA inh HTS -49
CC1c2ccsc2CCN1S(=O)(=O)c1cccs1 (stereo unspecified)	rRNA inh HTS -29 (no result: PglD inh, RAD54 branch)
COCC(=O)Nc1ccc2c(c1)OC[C@@H](C)N(CC1CC1)C[C@@H](C)[C@@H](OC)CN(C)C2=O	none
CCCC#Cc1ccc2c(c1)O[C@H](CN(C)C(=O)c1cnccn1)[C@H](C)CN([C@@H](C)CO)S2(=O)=O	none
CN(C)CC(=O)N1CCCCN2[C@H](C1)[C@@H](c1ccc(/C=C/c3ccccc3)cc1)[C@@H]2CO	RAD52 inh 58.1
C[C@@H]1CN([C@H](C)CO)C(=O)c2cc(NC(=O)Cn3cnnn3)ccc2O[C@H]1CN(C)S(=O)(=O)c1ccccc1	E-selectin induc 39 (no result: PglD inh, RAD54 branch)
CCCC(=O)Nc1ccc2c(c1)C(=O)N(C)C[C@@H](OC)[C@H](C)CN(Cc1ccncc1)[C@H](C)CO2	none (no result: RAD52 inh, PglD inh, RAD54 branch)
C=CCOc1ccc(CNc2ccc3[nH]c(=O)[nH]c3c2)cc1OCC	none (no result: PglD inh, RAD54 branch)
CCN(CC)CCCNC(=S)N1CCN(c2nc(-c3ccccc3)cs2)CC1	rRNA inh HTS -22 (no result: E-selectin induc)
C[C@H]1CN([C@@H](C)CO)C(=O)c2cc(C#CCC3CCCC3)cnc2O[C@H]1CN(C)Cc1ccccn1	none
CCc1nc(N2[C@@H](C#N)[C@@H](c3ccccc3-c3ccc(F)cc3)[C@@H]2CO)sc1C	none (no result: PglD inh, RAD54 branch)
CCN(C(=O)c1ccc(Cl)c([N+](=O)[O-])c1)c1ccccc1	none (no result: E-selectin induc, PglD inh, RAD54 branch)
O=C(Nc1cccc(Cl)c1)OC1CCCCc2cccnc21 (stereo unspecified)	rRNA inh HTS -24 (no result: PglD inh, RAD54 branch)
CN(C)CC(=O)N1CCCCN2[C@H](CO)[C@H](c3ccc(/C=C/c4ccccc4)cc3)[C@H]2C1	RAD52 inh 61.6
CN(C(=O)C1CCCN(c2ncnc3c2nc2n3CCCCC2)C1)c1cccc(Cl)c1 (stereo unspecified)	rRNA inh HTS -35.6 (no result: E-selectin induc)
